Measured values published in ChEMBL document CHEMBL1122393, “Potent antagonists of the antidiuretic responses to arginine-vasopressin based on modifications of [1-(beta-mercapto-beta,beta-cyclopentamethylenepropionic acid),2-D- phenylalanine,4-valine]arginine-vasopressin at position 4” (J Med Chem, 1983).
Numbered stars: 1 amine (or outer) side, 2 acyl side, 3 side chain; on linkers, the order of the positions; unused ones are H or OH. Bridge positions count the residues as written; N and C are the ends. Square brackets hold non-standard residues; d marks the D form. Peptide text beside a SMILES is read from it. X1 = O=C(CC1(S[*:2])CCCCC1)[*:1]

Tests used:
Rattus norvegicus [1] = organism: Rattus norvegicus; test: Effective dose of compound was determined for anti-vasopressor potency in rat; assay type: functional
Procedure, shortened: (§1)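 Intravenous vasopressor assay in phenoxybenzamine-treated rats under urethane anaesthesia, with the USP posterior pituitary reference standard as agonist. Each antagonist was given at two doses. The effective dose (nmol/kg) is the dose that cuts the response to 2x units of agonist to the response to 1x unit given before antagonist. It was interpolated on a log scale between the two doses.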

Rattus norvegicus [2] = test: In vivo antiantidiuretic potency of compound was determined in rats; assay type: functional, organism-based; details: Urine, read-out: pA2 (converted)
Procedure, shortened: (§2)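 Antidiuretic assay in rats under ethanol anaesthesia, with the USP posterior pituitary reference standard as agonist, given intravenously. The standard was injected 20 min after antagonist, or 10 min for analogues without agonism. Two antagonist doses were used, and the effective dose (nmol/kg) was log-interpolated as the dose reducing the 2x-unit response to the 1x-unit response. In vivo pA2 = −log(effective dose/estimated volume of distribution).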

Rattus norvegicus [3] = organism: Rattus norvegicus; test: Effective dose of compound was determined for antiantidiuretic potency in rats; assay type: functional, Urine; procedure, shortened: as §2
Rattus norvegicus [4] = organism: Rattus norvegicus; test: In vitro anti-oxytocic potency of compound in rat uterus in presence of 0.5 mM of Mg; assay type: functional; details: read-out: pA2 (converted)
Procedure, shortened: (§3)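 Oxytocic antagonism on isolated rat uteri, with the USP posterior pituitary reference standard as agonist. Potency is expressed as a pA2 value.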

Rattus norvegicus [5] = test: The compound tested in vivo for anti-vasopressor potency in rats; assay type: functional, organism-based; details: read-out: pA2 (converted); procedure, shortened: as §1
[6] = Ratio of anti-vasopressor ED to antidiuretic ED was determined; assay type: functional, Urine
Procedure, shortened: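 Ratio computed as antivasopressor effective dose divided by antiantidiuretic effective dose. Both effective doses come from intravenous rat assays and are defined as the dose (nmol/kg) that reduces the 2x-unit agonist response to the 1x-unit response.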

Rattus norvegicus [7] = organism: Rattus norvegicus; test: In vitro anti-oxytocic potency of compound in rat uterus in absence of Mg; assay type: functional; details: read-out: pA2 (converted); procedure, shortened: as §3
Rattus norvegicus [8] = test: (§4) In vivo anti-oxytocic potency of compound was determined in rat uterus; assay type: functional
Procedure, shortened: (§5)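 Rat uterus in situ, with synthetic oxytocin as agonist. Two antagonist doses were used, and the effective dose (nmol/kg) was interpolated on a log scale as the dose reducing the 2x-unit response to the 1x-unit response.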

[9] = Ratio of anti-oxytocic ED to antidiuretic ED was determined; assay type: functional, Urine
Procedure, shortened: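 Ratio computed as antioxytocic effective dose divided by antiantidiuretic effective dose. Both effective doses are defined as the dose (nmol/kg) that reduces the 2x-unit agonist response to the 1x-unit response.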

Rattus norvegicus [10] = test: as §4; assay type: functional, organism-based; details: read-out: pA2 (converted); procedure, shortened: as §5
Rattus norvegicus [11] = organism: Rattus norvegicus; test: Effective dose of compound was determined for anti-vasopressor potency in rat; Weak agonist; assay type: functional, organism-based; details: filed as partial agonist
Rattus norvegicus [12] = organism: Rattus norvegicus; test: Effective dose of compound was determined for antiantidiuretic potency in rats; Weak agonist; assay type: functional, organism-based; details: Urine, filed as partial agonist
Procedure, shortened: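 Intravenous antidiuretic assay in rats under ethanol anesthesia. The agonist was the USP posterior pituitary reference standard, injected 20 min after the antagonist to allow recovery from initial antidiuretic responses. Antagonist was given at high and low doses. The effective dose (nmol/kg) reduces the response to 2x units of agonist to that of 1x unit given before antagonist, log-interpolated.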

| SMILES | ED (Rattus norvegicus [1]) [nM/kg] | Kb (Rattus norvegicus [2]) [nM] | ED (Rattus norvegicus [3]) [nM/kg] | Kb (Rattus norvegicus [4]) [nM] | Kb (Rattus norvegicus [5]) [nM] | ED ratio [6] | Kb (Rattus norvegicus [7]) [nM] | ED (Rattus norvegicus [8]) [nM/kg] | ED ratio [9] | Kb (Rattus norvegicus [10]) [nM] | ED (Rattus norvegicus [11]) | ED (Rattus norvegicus [12]) |
| --- | --- | --- | --- | --- | --- | --- | --- | --- | --- | --- | --- | --- |
| CCCC[C@@H]1NC(=O)[C@H](Cc2ccccc2)NC(=O)[C@@H](Cc2ccccc2)NC(=O)CC2(CCCCC2)SSC[C@@H](C(=O)N2CCC[C@H]2C(=O)N[C@@H](CCCN=C(N)N)C(=O)NCC(N)=O)NC(=O)[C@H](CC(N)=O)NC1=O | 2.1 | 75.9 | 5.6 | 16.6 | 30.2 | 0.4 | 28.8 |  |  |  |  |  |
| CC(C)[C@@H]1NC(=O)[C@H](Cc2ccccc2)NC(=O)[C@@H](Cc2ccccc2)NC(=O)CC2(CCCCC2)SSC[C@@H](C(=O)N2CCC[C@H]2C(=O)N[C@@H](CCCN=C(N)N)C(=O)NCC(N)=O)NC(=O)[C@H](CC(N)=O)NC1=O ([dF]FVNCPRG-NH2; linker N-5 via X1) | 0.58 |  | 0.67 |  |  | 0.9 |  | 8.9 |  |  |  |  |
| CC[C@H](C)[C@@H]1NC(=O)[C@H](Cc2ccccc2)NC(=O)[C@@H](Cc2ccccc2)NC(=O)CC2(CCCCC2)SSC[C@@H](C(=O)N2CCC[C@H]2C(=O)N[C@@H](CCCN=C(N)N)C(=O)NCC(N)=O)NC(=O)[C@H](CC(N)=O)NC1=O ([dF]FINCPRG-NH2; linker N-5 via X1) | 0.99 | 5.75 | 0.46 | 6.46 | 13.8 | 2.2 | 9.12 | 5.8 | 13 | 77.6 |  |  |
| CCC[C@@H]1NC(=O)[C@H](Cc2ccccc2)NC(=O)[C@@H](Cc2ccccc2)NC(=O)CC2(CCCCC2)SSC[C@@H](C(=O)N2CCC[C@H]2C(=O)N[C@@H](CCCN=C(N)N)C(=O)NCC(N)=O)NC(=O)[C@H](CC(N)=O)NC1=O | 1.4 | 102 | 6.9 | 19.1 | 18.6 | 0.2 | 9.33 |  |  |  |  |  |
| NC(=O)CNC(=O)[C@H](CCCN=C(N)N)NC(=O)[C@@H]1CCCN1C(=O)[C@@H]1CSSC2(CCCCC2)CC(=O)N[C@H](Cc2ccccc2)C(=O)N[C@@H](Cc2ccccc2)C(=O)N[C@@H](CC2CCCCC2)C(=O)N[C@@H](CC(N)=O)C(=O)N1 | 9 | 64.6 | 4.6 | 25.7 | 200 | 2 | 16.6 |  |  |  |  |  |
| NC(=O)CC[C@@H]1NC(=O)[C@H](Cc2ccccc2)NC(=O)[C@@H](Cc2ccccc2)NC(=O)CC2(CCCCC2)SSC[C@@H](C(=O)N2CCC[C@H]2C(=O)N[C@@H](CCCN=C(N)N)C(=O)NCC(N)=O)NC(=O)[C@H](CC(N)=O)NC1=O [listing 1 of 2 here] | 0.3 |  | 4.3 |  |  | 0.07 |  | 4 | 0.9 |  |  |  |
| NC(=O)CNC(=O)[C@H](CCCN=C(N)N)NC(=O)[C@@H]1CCCN1C(=O)[C@@H]1CSSC2(CCCCC2)CC(=O)N[C@H](Cc2ccccc2)C(=O)N[C@@H](Cc2ccccc2)C(=O)N[C@@H](Cc2ccccc2)C(=O)N[C@@H](CC(N)=O)C(=O)N1 | 25 | 851 | 65 | 21.4 | 355 | 0.5 | 26.9 |  |  |  |  |  |
| C[C@@H](O)[C@@H]1NC(=O)[C@H](Cc2ccccc2)NC(=O)[C@@H](Cc2ccccc2)NC(=O)CC2(CCCCC2)SSC[C@@H](C(=O)N2CCC[C@H]2C(=O)N[C@@H](CCCN=C(N)N)C(=O)NCC(N)=O)NC(=O)[C@H](CC(N)=O)NC1=O | 2.9 | 24 | 1.7 | 9.77 | 41.7 | 1.7 | 9.12 | 3.2 | 1.9 | 44.7 |  |  |
| CC[C@@H]1NC(=O)[C@H](Cc2ccccc2)NC(=O)[C@@H](Cc2ccccc2)NC(=O)CC2(CCCCC2)SSC[C@@H](C(=O)N2CCC[C@H]2C(=O)N[C@@H](CCCN=C(N)N)C(=O)NCC(N)=O)NC(=O)[C@H](CC(N)=O)NC1=O | 1.4 | 11 | 0.77 |  | 20 |  | 18.6 | 2.4 |  | 30.2 |  |  |
| NC(=O)CC[C@@H]1NC(=O)[C@H](Cc2ccccc2)NC(=O)[C@@H](Cc2ccccc2)NC(=O)CC2(CCCCC2)SSC[C@@H](C(=O)N2CCC[C@H]2C(=O)N[C@@H](CCCN=C(N)N)C(=O)NCC(N)=O)NC(=O)[C@H](CC(N)=O)NC1=O [listing 2 of 2 here] |  | 61.7 |  | 3.72 | 4.47 |  | 2.57 |  |  | 56.2 |  |  |
| NC(=O)CNC(=O)[C@H](CCCN=C(N)N)NC(=O)[C@@H]1CCCN1C(=O)[C@@H]1CSSC2(CCCCC2)CC(=O)N[C@H](Cc2ccccc2)C(=O)N[C@@H](Cc2ccccc2)C(=O)N2CCC[C@H]2C(=O)N[C@@H](CC(N)=O)C(=O)N1 |  |  |  | 3720 |  |  | 1740 |  |  |  | Partial agonist | Partial agonist |
| C[C@@H]1NC(=O)[C@H](Cc2ccccc2)NC(=O)[C@@H](Cc2ccccc2)NC(=O)CC2(CCCCC2)SSC[C@@H](C(=O)N2CCC[C@H]2C(=O)N[C@@H](CCCN=C(N)N)C(=O)NCC(N)=O)NC(=O)[C@H](CC(N)=O)NC1=O | 1.9 | 30.2 | 2.2 | 18.6 | 28.2 | 0.9 | 20.9 |  |  |  |  |  |
| NC(=O)CNC(=O)[C@H](CCCN=C(N)N)NC(=O)[C@@H]1CCCN1C(=O)[C@@H]1CSSC2(CCCCC2)CC(=O)N[C@H](Cc2ccccc2)C(=O)N[C@@H](Cc2ccccc2)C(=O)N[C@@H](Cc2ccc(O)cc2)C(=O)N[C@@H](CC(N)=O)C(=O)N1 | 22 | ~2690 | ~178 | 37.2 | 263 | 0.12 | 20.9 |  |  |  |  |  |
| NC(=O)CNC(=O)[C@H](CCCN=C(N)N)NC(=O)[C@@H]1CCCN1C(=O)[C@@H]1CSSC2(CCCCC2)CC(=O)N[C@H](Cc2ccccc2)C(=O)N[C@@H](Cc2ccccc2)C(=O)NCC(=O)N[C@@H](CC(N)=O)C(=O)N1 | 11 | 1410 | 97 | 46.8 | 162 | 0.11 | 17.4 |  |  |  |  |  |
| CC(C)C[C@@H]1NC(=O)[C@H](Cc2ccccc2)NC(=O)[C@@H](Cc2ccccc2)NC(=O)CC2(CCCCC2)SSC[C@@H](C(=O)N2CCC[C@H]2C(=O)N[C@@H](CCCN=C(N)N)C(=O)NCC(N)=O)NC(=O)[C@H](CC(N)=O)NC1=O | 1.3 | 851 | 66 | 13.2 | 20 | 0.02 |  |  |  |  |  |  |
